# Laboratory results published in ChEMBL document CHEMBL3808334, “Synthesis and in vitro evaluation of novel triazine analogues as anticancer agents and their interaction studies with bovine serum albumin” (Eur J Med Chem, 2016).
# What was measured:
# SK-MEL-5 = test: Growth inhibition of human SK-MEL-5 cells assessed as cell growth at 10^-5 M incubated for 48 hrs by sulforhodamine B assay; type: functional; conditions: SK-MEL-5, 48 h, read-out: Activity
# [1] = Growth inhibition of human HCT15 cells assessed as cell growth at 10^-5 M incubated for 48 hrs by sulforhodamine B assay; type: functional; conditions: HCT-15, 48 h, read-out: Activity
# Procedure, shortened: (§1)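 Cells seeded at 5,000–40,000/well according to doubling time and preincubated 24 h at 37 °C, 5% CO2. Time-zero plates were TCA-fixed. DMSO concentrate was diluted in medium with 50 µg/ml gentamicin to give five concentrations (10-fold or ½ log steps), then exposed 48 h. Cells were TCA-fixed, stained with 0.4% SRB and read at 515 nm. Percent growth was taken against time-zero and control; GI50, TGI and LC50 derived.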
# K562 = test: Growth inhibition of human K562 cells assessed as cell growth at 10^-7 M incubated for 48 hrs by sulforhodamine B assay; type: functional; conditions: K562, 48 h, read-out: Activity
# [2] = Growth inhibition of human BT549 cells assessed as cell growth at 10^-8 M incubated for 48 hrs by sulforhodamine B assay; type: functional; conditions: BT-549, 48 h, read-out: Activity
# Procedure, shortened: (§2)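 Five-dose assay: five concentrations from 10-fold or ½-log serial dilutions. Cells are plated at 5,000–40,000 per well according to doubling time, grown 24 h, then exposed 48 h at 37 °C, 5% CO₂. Fixed with cold 50% TCA (final addition) for 60 min at 4 °C and stained with 0.4% SRB in 1% acetic acid. Bound dye is solubilized in 10 mM Tris base and read at 515 nm. GI₅₀ is where [(Ti−Tz)/(C−Tz)]×100 = 50, with a time-zero plate as Tz.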
# A498 = test: Growth inhibition of human A498 cells assessed as cell growth at 10^-8 M incubated for 48 hrs by sulforhodamine B assay; type: functional; conditions: A498, 48 h, read-out: Activity; procedure, shortened: as §2
# [3] = Growth inhibition of human LOXIMVI cells assessed as cell growth at 10^-8 M incubated for 48 hrs by sulforhodamine B assay; type: functional; conditions: LOX IMVI, read-out: Activity
# MDA-MB-435 = test: Growth inhibition of human MDA-MB-435 cells assessed as cell growth at 10^-8 M incubated for 48 hrs by sulforhodamine B assay; type: functional; conditions: MDA-MB-435, 48 h, read-out: Activity
# NCI-H522 = test: Growth inhibition of human NCI-H522 cells assessed as cell growth at 10^-8 M incubated for 48 hrs by sulforhodamine B assay; type: functional; conditions: NCI-H522, 48 h, read-out: Activity
# [4] = Growth inhibition of human UACC62 cells assessed as cell growth at 10^-8 M incubated for 48 hrs by sulforhodamine B assay; type: functional; conditions: UACC-62, 48 h, read-out: Activity
# SN12C = test: Growth inhibition of human SN12C cells assessed as cell growth at 10^-7 M incubated for 48 hrs by sulforhodamine B assay; type: functional; conditions: read-out: Activity
# [5] = Growth inhibition of human UO31 cells assessed as cell growth at 10 uM incubated for 48 hrs by sulforhodamine B assay; type: functional; conditions: UO-31, 48 h, read-out: Activity
# [6] = Growth inhibition of human OVCAR3 cells assessed as cell growth at 10^-6 M incubated for 48 hrs by sulforhodamine B assay; type: functional; conditions: OVCAR-3, 48 h, read-out: Activity
# T47D = test: Growth inhibition of human T47D cells assessed as cell growth at 10 uM incubated for 48 hrs by sulforhodamine B assay; type: functional; conditions: read-out: Activity
# MCF7 = test: Growth inhibition of human MCF7 cells assessed as cell growth at 10 uM incubated for 48 hrs by sulforhodamine B assay; type: functional; conditions: MCF7, 48 h, read-out: Activity
# [7] = Growth inhibition of human MOLT4 cells incubated for 48 hrs by sulforhodamine B assay; type: functional; conditions: MOLT-4, 48 h
# Procedure, shortened: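 Cells were plated at 5,000–40,000 per well according to doubling time and preincubated 24 h at 37 °C in 5% CO2; time-zero plates were then TCA-fixed. Five concentrations (10-fold or ½-log dilutions, DMSO stock) were incubated 48 h. Cells were TCA-fixed, stained with 0.4% SRB and read at 515 nm. GI50 was taken where [(Ti−Tz)/(C−Tz)]×100 = 50.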
# [8] = Growth inhibition of human Hs 578T cells assessed as cell growth at 10^-6 M incubated for 48 hrs by sulforhodamine B assay; type: functional; conditions: read-out: Activity
# [9] = Growth inhibition of human SF268 cells assessed as cell growth at 10^-8 M incubated for 48 hrs by sulforhodamine B assay; type: functional; conditions: SF-268, 48 h, read-out: Activity
# [10] = Growth inhibition of human OVCAR8 cells assessed as cell growth at 10^-7 M incubated for 48 hrs by sulforhodamine B assay; type: functional; conditions: OVCAR-8, 48 h, read-out: Activity
# SR = test: Growth inhibition of human SR cells assessed as cell growth at 10 uM incubated for 48 hrs by sulforhodamine B assay; type: functional; conditions: read-out: Activity
# MDA-MB-231 = test: Growth inhibition of human MDA-MB-231 cells assessed as cell growth at 10 uM incubated for 48 hrs by sulforhodamine B assay; type: functional; conditions: MDA-MB-231, 48 h, read-out: Activity
# [11] = Growth inhibition of human DU145 cells assessed as cell growth at 10 uM incubated for 48 hrs by sulforhodamine B assay; type: functional; conditions: DU-145, 48 h, read-out: Activity
# Procedure, shortened: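 Primary screen at one dose (10 µM) across 60 human cancer cell lines. Readout was growth percent relative to untreated control and time-zero.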
# [12] = Growth inhibition of human RXF393 cells assessed as cell growth at 10 uM incubated for 48 hrs by sulforhodamine B assay; type: functional; conditions: RXF 393, 48 h, read-out: Activity
# Albumin = Albumin (Bos taurus, UniProt P02769); test: Binding affinity to bovine serum albumin assessed as red shift in emission intensity up to 20 uM by fluorescence spectroscopic analysis relative to control; type: ADME; conditions: cattle, isolated protein
# Procedure, shortened: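 Fluorescence titration of 10 µM BSA in 0.1 M phosphate buffer pH 7.4 with compound at 0–20 µM, diluted from DMSO stocks. Excitation 280 nm, slit 10 nm, 1 cm quartz cell, 300 K. Changes in the 350 nm Trp emission, new bands near 370–373 nm and isoemissive points are read against BSA alone.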
# MDA-MB-468 = test: Growth inhibition of human MDA-MB-468 cells assessed as cell growth at 10^-7 M incubated for 48 hrs by sulforhodamine B assay; type: functional; conditions: MDA-MB-468, 48 h, read-out: Activity
# [13] = Growth inhibition of human HCT15 cells incubated for 48 hrs by sulforhodamine B assay; type: functional; conditions: HCT-15, 48 h; procedure, shortened: as §1
# [14] = read-out: LC50 (the source's name)
# [15] = read-out: pLC50 (the source's name) (converted)
# Albumin, sequence (P02769 whole entry): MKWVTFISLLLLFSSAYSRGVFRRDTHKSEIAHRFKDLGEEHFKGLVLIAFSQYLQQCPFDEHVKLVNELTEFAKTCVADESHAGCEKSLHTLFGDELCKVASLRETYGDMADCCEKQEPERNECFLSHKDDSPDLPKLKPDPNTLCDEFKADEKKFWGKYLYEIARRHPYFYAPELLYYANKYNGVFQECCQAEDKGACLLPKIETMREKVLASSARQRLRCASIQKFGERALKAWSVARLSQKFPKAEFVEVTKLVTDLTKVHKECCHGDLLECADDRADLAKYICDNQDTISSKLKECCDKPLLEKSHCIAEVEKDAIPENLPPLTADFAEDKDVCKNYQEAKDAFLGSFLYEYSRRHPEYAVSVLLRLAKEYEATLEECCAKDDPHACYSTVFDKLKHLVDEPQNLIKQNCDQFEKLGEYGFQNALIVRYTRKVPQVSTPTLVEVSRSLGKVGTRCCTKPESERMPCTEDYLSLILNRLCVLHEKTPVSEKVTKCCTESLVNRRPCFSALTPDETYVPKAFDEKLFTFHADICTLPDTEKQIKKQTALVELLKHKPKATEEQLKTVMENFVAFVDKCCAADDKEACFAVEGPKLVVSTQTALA
Structure (SMILES),growth at 10 µM (SK-MEL-5) [%],growth at 10 µM [1] [%],growth at 0.1 µM (K562) [%],growth at 0.01 µM [2] [%],growth at 0.01 µM (A498) [%],growth at 0.01 µM [3] [%],growth at 0.01 µM (MDA-MB-435) [%],growth at 0.01 µM (NCI-H522) [%],growth at 0.01 µM [4] [%],growth at 0.1 µM (SN12C) [%],growth at 10 µM [5] [%],growth at 1 µM [6] [%],growth at 10 µM (T47D) [%],growth at 10 µM (MCF7) [%],GI50 ([7]; read-out: GI50) [nM],TGI ([7]; read-out: TGI) [nM],GI50 ([7]; read-out: pGI50 (converted)) [nM],TGI ([7]; read-out: pTGI (converted)) [nM],growth at 1 µM [8] [%],growth at 0.01 µM [9] [%],further results
Clc1ccc(-c2nc(Nc3ccc(-c4nc5ccccc5[nH]4)cc3)nc(N3CCOCC3)n2)cc1,-94,-76,92,96,94,97,100,100,94,92,-87.6,15,-64.8,-73.8,217,573,219,575,43,98,growth at 0.1 µM [10]: 103%; growth at 10 µM (SR): -83.3%; growth at 10 µM (MDA-MB-231): -76.7%; growth at 10 µM [11]: -94%; growth at 10 µM [12]: -91.1%; Activity (Albumin): 22 nm; growth at 0.1 µM (MDA-MB-468): 112%; GI50 ([13]; read-out: GI50): 188 nM; TGI ([13]; read-out: TGI): 412 nM; GI50 ([13]; read-out: pGI50 (converted)): 191 nM; TGI ([13]; read-out: pTGI (converted)): 407 nM
c1ccc2[nH]c(-c3ccc(Nc4nc(N5CCCCC5)nc(N5CCOCC5)n4)cc3)nc2c1,-90,-49,107,94,92,96,96,89,96,94,-37.8,96,23.4,3.49,2730,7890,2750,7940,89,96,"CC50 [7, 14]: > 100000 nM; CC50 [7, 15]: > 100000 nM; growth at 0.1 µM [10]: 96%; growth at 10 µM (SR): 9.79%; growth at 10 µM (MDA-MB-231): 23.1%; growth at 10 µM [11]: 39%; growth at 10 µM [12]: -56.1%; Activity (Albumin): 25 nm; growth at 0.1 µM (MDA-MB-468): 100%; GI50 ([13]; read-out: GI50): 1880 nM; CC50 [13, 14]: > 100000 nM; TGI ([13]; read-out: TGI): 4380 nM; GI50 ([13]; read-out: pGI50 (converted)): 1860 nM; CC50 [13, 15]: > 100000 nM; TGI ([13]; read-out: pTGI (converted)): 4370 nM"
c1ccc(-c2nc(Nc3ccc(-c4nc5ccccc5[nH]4)cc3)nc(N3CCOCC3)n2)cc1,-92,-58,96,99,86,94,98,100,94,90,-60.6,81,-62.3,-76.2,1330,3530,1320,3550,78,96,"CC50 [7, 14]: 9350 nM; CC50 [7, 15]: 9330 nM; growth at 0.1 µM [10]: 104%; growth at 10 µM (SR): 8.94%; growth at 10 µM (MDA-MB-231): -63.3%; growth at 10 µM [11]: -27.8%; growth at 10 µM [12]: -75.1%; Activity (Albumin): 20 nm; growth at 0.1 µM (MDA-MB-468): 112%; GI50 ([13]; read-out: GI50): 343 nM; TGI ([13]; read-out: TGI): 1540 nM; GI50 ([13]; read-out: pGI50 (converted)): 347 nM; TGI ([13]; read-out: pTGI (converted)): 1550 nM"
Fc1ccc(-c2nc(Nc3ccc(-c4nc5ccccc5[nH]4)cc3)nc(N3CCOCC3)n2)cc1,-87,-35,101,94,100,98,99,96,91,90,-43.5,89,16.1,-44.3,2150,6130,2140,6170,71,95,"CC50 [7, 14]: > 100000 nM; CC50 [7, 15]: > 100000 nM; growth at 0.1 µM [10]: 104%; growth at 10 µM (SR): 6.01%; growth at 10 µM (MDA-MB-231): 5.74%; growth at 10 µM [11]: 38.5%; growth at 10 µM [12]: -67.5%; Activity (Albumin): 23 nm; growth at 0.1 µM (MDA-MB-468): 106%; GI50 ([13]; read-out: GI50): 1670 nM; CC50 [13, 14]: > 100000 nM; TGI ([13]; read-out: TGI): 4780 nM; GI50 ([13]; read-out: pGI50 (converted)): 1660 nM; CC50 [13, 15]: > 100000 nM; TGI ([13]; read-out: pTGI (converted)): 4790 nM"
